Test results: ChEMBL document CHEMBL1800014, “Novel lipophilic acetohydroxamic acid derivatives based on conformationally constrained spiro carbocyclic 2,6-diketopiperazine scaffolds with potent trypanocidal activity” (J Med Chem, 2011)
Active and inactive are the calls of the source. No cut-off for these calls is given here.

How the values were obtained:
Trypanosoma brucei [1] = test: Antitrypanosomal activity against Trypanosoma brucei 427 bloodstream forms assessed as inhibition of parasite growth incubated for 48 hrs by hemocytometry; type: functional, organism-based
Trypanosoma cruzi = test: Antitrypanosomal activity against Trypanosoma cruzi CL Brener clone epimastigotes assessed as inhibition of parasite growth incubated for 5 days by hemocytometry; details: 120 h
L6 = test: Cytotoxicity against rat L6 cells after 6 days using alamar blue staining based fluorescence assay; type: cell-based; details: L6, 144 h
Outline: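 Rat skeletal muscle L6 cells seeded at 1 × 10⁴ ml⁻¹ in medium containing graded compound concentrations and held 6 days at 37 °C. Alamar Blue then added, with fluorescence read after a further 8 h.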

[2] = Selectivity index, ratio of IC50 for rat L6 cells to IC50 for Trypanosoma brucei bloodstream forms; type: toxicity, cell-based; details: read-out: Ratio IC50
Trypanosoma brucei [3] = test: Antitrypanosomal activity against Trypanosoma brucei bloodstream form assessed as inhibition parasite growth
Trypanosoma brucei [4] = test: Antitrypanosomal activity against Trypanosoma brucei relative to amantadine; type: functional
Trypanosoma brucei [5] = test: Antitrypanosomal activity against Trypanosoma brucei relative to rimantadine; type: functional
Trypanosoma brucei [6] = test: Antitrypanosomal activity against Trypanosoma brucei bloodstream forms assessed as inhibition parasite growth at 5 ug/ml; type: functional

IC50 (Trypanosoma brucei [1]) | IC90 (Trypanosoma brucei [1]) | IC50 (Trypanosoma brucei [1]; Trypanosoma brucei, 427, 48 h) | IC90 (Trypanosoma brucei [1]; Trypanosoma brucei, 427, 48 h) | SMILES | further results
134 nM | 276 nM | – | – | C[C@@H]1NC2(C(=O)N(CC(=O)NO)C1=O)C1CC3CC(C1)CC2C3 (stereo partly specified) [listing 1 of 2 here] | –
405 nM | 909 nM | – | – | C[C@@H]1NC2(C(=O)N(CC(=O)NO)C1=O)C1CC3CC(C1)CC2C3 (stereo partly specified) [listing 2 of 2 here] | –
– | – | 17 nM | 26 nM | O=C(CN1C(=O)C(Cc2ccccc2)NC2(C1=O)C1CC3CC(C1)CC2C3)NO (racemic; form 1) | IC50 (Trypanosoma brucei [3]): 285 nM; IC50 (L6): 23700 nM; selectivity ratio [2]: 1400
79 nM | 148 nM | – | – | O=C(CN1C(=O)CNC2(C1=O)C1CC3CC(C1)CC2C3)NO (stereo unspecified) [listing 2 of 2 here] | –
25 nM | 35 nM | – | – | O=C(CN1C(=O)[C@H](Cc2ccccc2)NC2(CCCCCCC2)C1=O)NO [listing 1 of 2 here] | –
6.8 nM | 11.5 nM | – | – | O=C(CN1C(=O)[C@H](Cc2ccccc2)NC2(C1=O)C1CC3CC(C1)CC2C3)NO (stereo partly specified) [listing 1 of 2 here] | IC50 (Trypanosoma cruzi): 210 nM; IC90 (Trypanosoma cruzi): 360 nM; IC50 (Trypanosoma brucei [3]): 332 nM; IC50 (L6): 10400 nM; selectivity ratio [2]: 1500
– | – | 29 nM | 39 nM | O=C(CN1C(=O)[C@H](Cc2ccccc2)NC2(CCCCCCC2)C1=O)NO [listing 2 of 2 here] | IC50 (L6): 93800 nM; selectivity ratio [2]: 3200
18 nM | 24 nM | – | – | O=C(CN1C(=O)C(Cc2ccccc2)NC2(C1=O)C1CC3CC(C1)CC2C3)NO (racemic; form 2) | –
– | – | 9.1 nM | – | O=C(CN1C(=O)[C@@H](Cc2ccccc2)NC2(C1=O)C1CC3CC(C1)CC2C3)NO (stereo partly specified) [listing 1 of 2 here] | IC50 (Trypanosoma brucei [3]): 106 nM; IC50 (L6): 11600 nM; selectivity ratio [2]: 1300
– | 14 nM | – | – | O=C(CN1C(=O)[C@@H](Cc2ccccc2)NC2(C1=O)C1CC3CC(C1)CC2C3)NO (stereo partly specified) [listing 2 of 2 here] | –
42 nM | 80 nM | – | – | O=C(CN1C(=O)[C@H](Cc2ccccc2)NC2(C1=O)C1CC3CC(C1)CC2C3)NO (stereo partly specified) [listing 2 of 2 here] | –

The remaining lines, values behind:

SMILES | IC50 (Trypanosoma brucei [1]) | IC90 (Trypanosoma brucei [1]) | IC50 (Trypanosoma brucei [1]; Trypanosoma brucei, 427, 48 h) | IC90 (Trypanosoma brucei [1]; Trypanosoma brucei, 427, 48 h) | further results
C[C@@H]1NC2(CCCCCCC2)C(=O)N(CC(=O)NO)C1=O [listing 1 of 2 here] | 134 nM | 259 nM | – | – | –
O=C(CN1C(=O)CNC2(CCCCCC2)C1=O)NO [listing 1 of 2 here] | – | – | 1870 nM | 2530 nM | –
O=C(CN1C(=O)CNC2(C1=O)C1CC3CC(C1)CC2C3)NO (stereo unspecified) [listing 1 of 2 here] | – | – | 90 nM | 155 nM | IC50 (Trypanosoma cruzi): 5510 nM; IC90 (Trypanosoma cruzi): 11100 nM; IC50 (L6): > 325000 nM; selectivity ratio [2]: > 3600
CN1CC(=O)N(CC(=O)NO)C(=O)C12CCCCCCC2 [listing 1 of 2 here] | – | – | 158 nM | 300 nM | –
CN1CC(=O)N(CC(=O)NO)C(=O)C12C1CC3CC(C1)CC2C3 (stereo unspecified) [listing 1 of 2 here] | 340 nM | 622 nM | – | – | –
CN1CC(=O)N(CC(=O)NO)C(=O)C12CCCCCCC2 [listing 2 of 2 here] | 162 nM | 327 nM | – | – | –
O=C1ON=C2C3CC4CC(C3)CC12C4 | – | – | – | – | Ratio IC50 (Trypanosoma brucei [4]): 45; Ratio IC50 (Trypanosoma brucei [5]): 3
CN1CC(=O)N(CC(=O)NO)C(=O)C12CCCCCC2 [listing 1 of 2 here] | – | – | 285 nM | 673 nM | –
O=C(CN1C(=O)CNC2(CCCCCCC2)C1=O)NO [listing 1 of 2 here] | – | – | 300 nM | 635 nM | –
CN1CC(=O)N(CC(=O)NO)C(=O)C12CCCCCC2 [listing 2 of 2 here] | 311 nM | 717 nM | – | – | –
CN1CC(=O)N(CC(=O)NO)C(=O)C12C1CC3CC(C1)CC2C3 (stereo unspecified) [listing 2 of 2 here] | – | – | 193 nM | 328 nM | IC50 (Trypanosoma cruzi): 3620 nM; IC90 (Trypanosoma cruzi): 5990 nM; IC50 (L6): 40400 nM; selectivity ratio [2]: 210
CN1CC(=O)NC(=O)C12C1CC3CC(C1)CC2C3 (stereo unspecified) | – | – | – | – | inhibition of growth at 5 µg/mL (Trypanosoma brucei [6]; read-out: GI): 40%
C[C@@H]1NC2(CCCCCCC2)C(=O)N(CC(=O)NO)C1=O [listing 2 of 2 here] | – | – | 125 nM | 270 nM | –
O=C(CN1C(=O)CNC2(CCCCCC2)C1=O)NO [listing 2 of 2 here] | 1150 nM | 1710 nM | – | – | –
O=C1CNC2(C(=O)N1)C1CC3CC(C1)CC2C3 (stereo unspecified) | – | – | – | – | growth inhibition (GI) (Trypanosoma brucei [6]): inactive
O=C(CN1C(=O)CNC2(CCCCCCC2)C1=O)NO [listing 2 of 2 here] | 266 nM | 495 nM | – | – | –
